Data published in ChEMBL document CHEMBL1155008, “Brassinosteroids: synthesis and activity of some fluoro analogues” (J Med Chem, 2008).
pIC50: −log10 of the molar value.

Assays:
RPMI-8226 = assay: Cytotoxicity against human RPMI 8226 cells assessed as cell survival after 72 hrs by calcein-AM assay; type: functional, cell-based; conditions: RPMI-8226, 72 h
Method in brief: (§1)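 Cells grown in DMEM with 10% fetal calf serum, 4 mM glutamine, penicillin/streptomycin, 37 °C, 5% CO2. Seeded at about 1.25 × 10^5 cells/mL and stabilised 3 h. Six 4-fold dilutions added from DMSO stocks, highest usually 50 µM, DMSO ≤0.6% final. After 72 h, calcein AM for 1 h, fluorescence read. Triplicates, ≥3 repeats; IC50 from dose-response curves.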

MCF7 = assay: Cytotoxicity against human MCF7 cells assessed as cell survival after 72 hrs by calcein-AM assay; type: functional, cell-based; conditions: MCF7, 72 h; method in brief: as §1
BJ = assay: Cytotoxicity against human BJ cells assessed as cell survival after 72 hrs by calcein-AM assay; type: cell-based; method in brief: as §1
CCRF-CEM = assay: Cytotoxicity against human CEM cells assessed as cell survival after 72 hrs by calcein-AM assay; type: functional, cell-based; method in brief: as §1
Phaseolus vulgaris = assay: Phyto activity in Phaseolus vulgaris cv. Pinto assessed as prolongation of the second internode after 5 days by brassinolide-type activity assay; type: functional
Method in brief: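 Bean seedlings germinated 2 days, grown in perlite with diluted Hoagland solution (pH 5.7) at 25-27 °C under 16/8 h light. Seven-day-old plants with 2 mm second internodes received compound in 5 µL lanolin at the bract scar; controls got lanolin alone. ≥7 plants per experiment, ≥3 repeats. Internode length measured after 5 days, difference from control.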

SMILES	pIC50 (RPMI-8226)	pIC50 (MCF7)	pIC50 (BJ)	pIC50 (CCRF-CEM)	Activity (Phaseolus vulgaris) [mm]
CC[C@@H](C(C)C)[C@@H](O)[C@H](O)[C@@H](C)[C@H]1CC[C@H]2[C@@H]3CC(=O)[C@H]4C[C@H](O)[C@H](O)C[C@]4(C)[C@H]3CC[C@]12C	4.59	< 4.30	< 4.30		
C[C@]12CC[C@@H](F)C[C@@H]1C(=O)C[C@@H]1[C@@H]2CC[C@]2(C)[C@@H](OC(=O)c3ccccc3)CC[C@@H]12	< 4.30	< 4.30	< 4.30	< 4.30	0.8
CC(C)[C@@H](C)/C=C/[C@@H](C)[C@H]1CC[C@H]2[C@@H]3CC(=O)[C@H]4C[C@H](F)CC[C@]4(C)[C@H]3CC[C@]12C	< 4.30	< 4.30	< 4.30	< 4.30	9.9
C[C@]12CC[C@H]3[C@@H](CC(=O)[C@@]4(F)C[C@H](O)[C@H](O)C[C@]34C)[C@@H]1CC[C@@H]2O	< 4.30	< 4.30	< 4.30	< 4.30	19.5
CC(=O)O[C@H]1CC[C@H]2[C@@H]3CC(=O)[C@@]4(F)CC=CC[C@]4(C)[C@H]3CC[C@]12C	< 4.30	< 4.30	< 4.30	< 4.30	21.8
CC(=O)O[C@H]1CC[C@H]2[C@@H]3CC(=O)[C@@]4(F)C[C@@H](O)CC[C@]4(C)[C@H]3CC[C@]12C	< 4.30	< 4.30	< 4.30	< 4.30	17.1
C[C@]12CC[C@H]3[C@@H](CC(=O)[C@@]4(F)C[C@@H](O)[C@@H](O)C[C@]34C)[C@@H]1CC[C@@H]2O	4.34	< 4.30	< 4.30	< 4.30	21.8
CC(=O)O[C@H]1CC[C@H]2[C@@H]3CC(=O)[C@@]4(F)C[C@@H](O)[C@@H](O)C[C@]4(C)[C@H]3CC[C@]12C	< 4.30	< 4.30	< 4.30	< 4.30	21.4
C[C@]12CC[C@H](O)C[C@@H]1C(=O)C[C@@H]1[C@@H]2CC[C@]2(C)[C@@H](OC(=O)c3ccccc3)CC[C@@H]12	< 4.30	< 4.30	< 4.30	< 4.30	3.8
C[C@]12CC[C@@H](F)C[C@@H]1C(=O)C[C@@H]1[C@@H]2CC[C@]2(C)[C@@H](O)CC[C@@H]12	< 4.30	< 4.30	< 4.30	< 4.30	5.9
C[C@]12CC[C@H]3[C@@H](CC(=O)[C@@]4(F)C[C@H](O)CC[C@]34C)[C@@H]1CC[C@@H]2O	< 4.30	< 4.30	< 4.30	< 4.30	43.4
CC(=O)O[C@H]1CC[C@H]2[C@@H]3CC(=O)[C@@]4(F)C[C@H](F)CC[C@]4(C)[C@H]3CC[C@]12C	< 4.30	< 4.30	< 4.30	4.37	19.8
CC(=O)O[C@H]1CC[C@H]2[C@@H]3CC(=O)[C@@]4(F)C[C@H](O)[C@H](O)C[C@]4(C)[C@H]3CC[C@]12C	< 4.30	< 4.30	< 4.30	< 4.30	12.3
C[C@]12CC[C@H]3[C@@H](CC(=O)[C@@]4(F)C[C@@H](O)CC[C@]34C)[C@@H]1CC[C@@H]2O	< 4.30	< 4.30	< 4.30	< 4.30	16.9
C[C@]12CC[C@H]3[C@@H](CC(=O)[C@@]4(F)C[C@H](F)CC[C@]34C)[C@@H]1CC[C@@H]2O	< 4.30	< 4.30	< 4.30	< 4.30	18.4
CC(C)[C@@H](C)[C@H](O)[C@@H](O)[C@@H](C)[C@H]1CC[C@H]2[C@@H]3CC(=O)[C@H]4C[C@H](F)CC[C@]4(C)[C@H]3CC[C@]12C	4.63	4.59	4.34	4.86	13.2
C[C@]12CC[C@H]3[C@@H](CC(=O)[C@@]4(F)CC=CC[C@]34C)[C@@H]1CC[C@@H]2O	< 4.30	< 4.30	< 4.30	< 4.30	13.6
CC(C)[C@@H](C)[C@@H](O)[C@H](O)[C@@H](C)[C@H]1CC[C@H]2[C@@H]3CC(=O)[C@H]4C[C@H](F)CC[C@]4(C)[C@H]3CC[C@]12C	4.63	4.59	4.34	4.86	13.2
CC(C)[C@@H](C)/C=C/[C@@H](C)[C@H]1CC[C@H]2[C@@H]3CC(=O)[C@H]4C[C@@H](O)CC[C@]4(C)[C@H]3CC[C@]12C	4.57	4.39	4.38	4.58	9.4
CC(=O)O[C@H]1CC[C@H]2[C@@H]3CC(=O)[C@@]4(F)C[C@H](O)CC[C@]4(C)[C@H]3CC[C@]12C	< 4.30	< 4.30	< 4.30	< 4.30	21.4
C[C@]12CC[C@@H](F)C[C@@H]1C(=O)C[C@@H]1[C@@H]2CC[C@]2(C)C(=O)CC[C@@H]12	< 4.30	< 4.30	< 4.30	< 4.30	14.9
